Paper PMC12248229 (PeerJ, 2025)
Where two headings read alike, the source gives them in different places. Blank lines part the entries; values can stand above or below the compound they belong to.

What was measured:
[1] = format: in vivo, Sprague-Dawley (SD) rats; settings: for AUC(0-t): AUC0–t; for AUC(0-t) / Cmax / MRT last / MRT inf / Tmax / half-life / CLz / Vz: n = 6; for MRT last: MRT0–t; for MRT inf: MRT0–∞; for half-life: t1/2, rats
[2] = test system: patients with advanced HCC; settings: ref Llovet et al., 2008, cited from earlier work
[3] = ref Lathia et al., 2006; cited from earlier work
[4] = test system: Ugt2b7; test: qRT-PCR mRNA expression in rat liver and intestine after 7 days of dosing; format: in vivo; settings: after administration for seven consecutive days
In short: (§1)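 Rats (n = 6/group) gavaged daily for 7 days with test compound: 2.5 or 1 mg/kg in 0.5% CMC-Na, or 100 mg/kg in 0.5% CMC-Na with 5% DMSO. Liver and intestine harvested under chloral hydrate and stored at −80 °C. TRNzol RNA extraction; 1 μg RNA reverse-transcribed. qPCR: 95 °C 15 min, then 40 cycles of 95 °C 10 s/60 °C 32 s. […] reference; 2^−ΔΔCT.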

[5] = in vivo; format: in vivo, Sprague-Dawley (SD) rats; settings: for AUC(0-t): AUC0–t; for AUC(0-inf): AUC0–∞; for MRT last: MRT0–t; for MRT inf: MRT0–∞; for half-life: t1/2, rats
[6] = ref Chen et al., 2021, Zhang et al.; cited from earlier work
[7] = test system: P-gp; test: qRT-PCR mRNA expression in rat liver and intestine after 7 days of dosing; format: in vivo; settings: after multiple doses
In short: as §1

[8] = test system: Ugt1a7; test: as above; format: in vivo; settings: either the liver or the intestine of rats, after multiple doses
In short: as §1

[9] = Stability of analytes in rat plasma; format: physicochemical; settings: n = 6
[10] = test system: Oatp1b2; test: qRT-PCR mRNA expression in rat liver after 7 days of dosing; format: in vivo; settings: after multiple doses
In short: as §1

[11] = Sprague-Dawley, rat, plasma, po, 100 mg/kg, rats, sorafenib 100 mg/kg after empagliflozin […] for 7 consecutive days
[12] = Sprague-Dawley, rat, plasma, po, 100 mg/kg, rats, sorafenib 100 mg/kg after henagliflozin 1 mg/kg for 7 consecutive days
[13] = Sprague-Dawley, rat, plasma, po, 100 mg/kg, rats, sorafenib 100 mg/kg by gavage, alone
[14] = rats, after empagliflozin, versus sorafenib alone group
[15] = rats, coadministered with henagliflozin, versus sorafenib alone
[16] = rats, sorafenib 100 mg/kg after empagliflozin […] for 7 consecutive days
[17] = rats, sorafenib 100 mg/kg after henagliflozin 1 mg/kg for 7 consecutive days
[18] = rats, sorafenib 100 mg/kg by gavage, alone
[19] = Sprague-Dawley, rat, in vivo, po, 1 mg/kg, rats, henagliflozin 1 mg/kg after sorafenib 100 mg/kg for 7 consecutive days, n = 6
[20] = Sprague-Dawley, rat, in vivo, po, 1 mg/kg, rats, henagliflozin 1 mg/kg oral, alone, n = 6
[21] = rats, henagliflozin 1 mg/kg after sorafenib 100 mg/kg for 7 consecutive days, n = 6
[22] = rats, henagliflozin and sorafenib, versus control group
[23] = Autosampler (15 °C) for 6 h, nominal 10 ng/mL
[24] = Autosampler (15 °C) for 6 h, nominal 800 ng/mL
[25] = Autosampler (15 °C) for 6 h, nominal 1,500 ng/mL
[26] = Room temperature for 4 h, nominal 10 ng/mL
[27] = Room temperature for 4 h, nominal 800 ng/mL
[28] = Room temperature for 4 h, nominal 1,500 ng/mL
[29] = Three freeze–thaw cycles (−80 °C to 25 °C), nominal 10 ng/mL
[30] = Three freeze–thaw cycles (−80 °C to 25 °C), nominal 800 ng/mL
[31] = Three freeze–thaw cycles (−80 °C to 25 °C), nominal 1,500 ng/mL
[32] = −80 °C for 30 days, nominal 10 ng/mL
[33] = −80 °C for 30 days, nominal 800 ng/mL
[34] = −80 °C for 30 days, nominal 1,500 ng/mL

Compound: CNC(=O)c1cc(Oc2ccc(NC(=O)Nc3ccc(Cl)c(C(F)(F)F)c3)cc2)ccn1 [Sorafenib]
AUC(0-inf) ([1]; Sprague-Dawley, rat, plasma, po, 100 mg/kg): 20.6 µg·h/mL
AUC(0-t) [1, 11]: 37 µg·h/mL
AUC(0-t) [1, 12]: 33.5 µg·h/mL
AUC(0-t) [1, 13]: 20 µg·h/mL
Cmax [1, 11]: 1.86 µg/mL
Cmax [1, 12]: 1.23 µg/mL
Cmax [1, 13]: 0.967 ± 0.176 µg/mL
MRT last [1, 11]: 28.7 ± 11.5 h
MRT last [1, 12]: 51 ± 11.1 h
MRT last [1, 13]: 37.2 ± 11.4 h
MRT inf [1, 12]: 66 ± 24.8 h
MRT inf [1, 13]: 40.5 ± 13.4 h
Tmax [1, 12]: 5.67 ± 2.58 h
Tmax [1, 13]: 4.33 ± 2.07 h
half-life ([1]; Sprague-Dawley, rat, plasma, po, 100 mg/kg, sorafenib 100 mg/kg after empagliflozin […] for 7 consecutive days): 47.6 ± 32.2 h
half-life ([1]; Sprague-Dawley, rat, plasma, po, 100 mg/kg, sorafenib 100 mg/kg after henagliflozin 1 mg/kg for 7 consecutive days): 28.6 ± 21.7 h
half-life ([1]; Sprague-Dawley, rat, plasma, po, 100 mg/kg, sorafenib 100 mg/kg by gavage, alone): 18.7 ± 4.85 h
decrease of CLz/F of sorafenib ([1]; rats, after empagliflozin, versus control group): 45%
increase of AUC0–t of sorafenib [1, 14]: 84%
increase of AUC0–∞ of sorafenib [1, 14]: 93%
increase of Cmax of sorafenib [1, 14]: 92%
increase of AUC0–t of sorafenib [1, 15]: 67%
increase of AUC0–∞ of sorafenib [1, 15]: 80%
CLz [1, 16]: 3.20 ± 2.01 L/h/kg
Vz [1, 16]: 201.55 ± 161.11 L/kg
CLz [1, 17]: 2.81 ± 0.65 L/h/kg
Vz [1, 17]: 110.19 ± 73.12 L/kg
CLz [1, 18]: 5.82 ± 2.59 L/h/kg
Vz [1, 18]: 93.83 ± 63.20 L/kg
HR (overall survival versus control group) ([2]; 95% confidence interval [0.55–0.87], P < 0.001): 0.69
median overall survival ([2]; patients in the sorafenib group, phase 3 versus placebo): 10.7 months
administered dose eliminated as oxidative metabolites [3]: less than 5%
administered dose removed from the body through glucuronidation [3]: 15%
downregulation of mRNA expression of Ugt2b7 ([4]; rat intestine): 68.3%
effect on the expression of Ugt2b7 ([4]; rat liver): did not significantly affect

AUC(0-t) [5, 19]: 3.45 µg·h/mL
AUC(0-t) [5, 20]: 1.92 µg·h/mL
AUC(0-inf) [5, 19]: 3.46 µg·h/mL
AUC(0-inf) [5, 20]: 1.95 µg·h/mL
Cmax ([5]; Sprague-Dawley, rat, in vivo, po, 1 mg/kg, Cmax, rats, henagliflozin 1 mg/kg oral, alone, n = 6): 0.197 ± 0.0369 µg/mL
MRT last [5, 19]: 9.36 ± 3.63 h
MRT last [5, 20]: 7.84 ± 1.68 h
MRT inf [5, 19]: 9.49 ± 3.57 h
MRT inf [5, 20]: 8.49 ± 2.86 h
Tmax [5, 19]: 1.33 ± 1.36 h
Tmax [5, 20]: 3.25 ± 1.67 h
half-life ([5]; Sprague-Dawley, rat, in vivo, po, 1 mg/kg, henagliflozin 1 mg/kg after sorafenib 100 mg/kg for 7 consecutive days, n = 6): 5.1 ± 1.31 h
half-life ([5]; Sprague-Dawley, rat, in vivo, po, 1 mg/kg, henagliflozin 1 mg/kg oral, alone, n = 6): 5.11 ± 3.62 h
CLz [5, 21]: 0.30 ± 0.05 L/h/kg
Vz [5, 21]: 2.25 ± 0.77 L/kg
CLz ([5]; rats, henagliflozin 1 mg/kg oral, alone, n = 6): 0.53 ± 0.1 L/h/kg
differences in Tmax, t1/2, Vz/F, MRT0–t and MRT0–∞ of henagliflozin ([5]; rats, henagliflozin and sorafenib versus control): no significant differences
increase of AUC0–t of henagliflozin [5, 22]: 79.1%
increase of AUC0–∞ of henagliflozin [5, 22]: 77.7%
Stability: Accuracy (RE%) [9, 23]: −4.33%
Stability: Mean ± SD measured concentration [9, 23]: 9.57 ± 0.87 ng/mL
Stability: Accuracy (RE%) [9, 24]: −1.90%
Stability: Mean ± SD measured concentration [9, 24]: 784.83 ± 31.98 ng/mL
Stability: Accuracy (RE%) [9, 25]: −4.22%
Stability: Mean ± SD measured concentration [9, 25]: 1,436.67 ± 29.44 ng/ml
Stability: Accuracy (RE%) [9, 26]: −0.28%
Stability: Mean ± SD measured concentration [9, 26]: 9.97 ± 0.73 ng/mL
Stability: Accuracy (RE%) [9, 27]: −4.63%
Stability: Mean ± SD measured concentration [9, 27]: 763.00 ± 31.79 ng/mL
Stability: Accuracy (RE%) [9, 28]: −2.00%
Stability: Mean ± SD measured concentration [9, 28]: 1,470.00 ± 59.67 ng/ml
Stability: Accuracy (RE%) [9, 29]: −1.70%
Stability: Mean ± SD measured concentration [9, 29]: 9.83 ± 0.95 ng/mL
Stability: Accuracy (RE%) [9, 30]: −3.65%
Stability: Mean ± SD measured concentration [9, 30]: 770.83 ± 18.66 ng/mL
Stability: Accuracy (RE%) [9, 31]: 0.56%
Stability: Mean ± SD measured concentration [9, 31]: 1,508.33 ± 72.78 ng/ml
Stability: Accuracy (RE%) [9, 32]: −1.12%
Stability: Mean ± SD measured concentration [9, 32]: 9.89 ± 0.95 ng/mL
Stability: Accuracy (RE%) [9, 33]: −1.35%
Stability: Mean ± SD measured concentration [9, 33]: 789.17 ± 38.83 ng/mL
Stability: Accuracy (RE%) [9, 34]: −2.11%
Stability: Mean ± SD measured concentration [9, 34]: 1,468.33± 53.45 ng/ml
Compound: CCOc1ccc(Cc2cc([C@@]34OC[C@@](CO)(O3)[C@@H](O)[C@H](O)[C@H]4O)ccc2Cl)cc1F [Henagliflozin]
eliminated by the fecal route [6]: 50%
eliminated by the renal route [6]: 30%
decrease of mRNA expression of P-gp ([7]; rat intestine): 43.2%
decrease of mRNA expression of P-gp ([7]; rat liver): 27.1%
change in the expression of Ugt1a7 [8]: no significant change
decrease of mRNA expression of Oatp1b2 [10]: 38.4%
